The record followed here is article PMC5771089 (Theranostics, 2018).

The structures appear in SMILES notation.

The target of data set [1] is biotinylated BSA (serum albumin) (Bos taurus, UniProt P02769). Briefly: Kinetic binding assay by biolayer interferometry. Details: species or system bovine. The method in brief: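 Biolayer interferometry on streptavidin biosensors. Steps: PBS baseline 60 s; biotin-BSA load (1 µg/mL) 600 s; PBS 60 s; biocytin quench (1 µg/mL) 180 s; PBS 60 s; test compound association 600 s; dissociation 600 s. Nonspecific signal subtracted, taken from BSA-loaded sensor in buffer alone and blank sensor with analyte.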
Chain of biotinylated BSA (serum albumin) (P02769 25-607): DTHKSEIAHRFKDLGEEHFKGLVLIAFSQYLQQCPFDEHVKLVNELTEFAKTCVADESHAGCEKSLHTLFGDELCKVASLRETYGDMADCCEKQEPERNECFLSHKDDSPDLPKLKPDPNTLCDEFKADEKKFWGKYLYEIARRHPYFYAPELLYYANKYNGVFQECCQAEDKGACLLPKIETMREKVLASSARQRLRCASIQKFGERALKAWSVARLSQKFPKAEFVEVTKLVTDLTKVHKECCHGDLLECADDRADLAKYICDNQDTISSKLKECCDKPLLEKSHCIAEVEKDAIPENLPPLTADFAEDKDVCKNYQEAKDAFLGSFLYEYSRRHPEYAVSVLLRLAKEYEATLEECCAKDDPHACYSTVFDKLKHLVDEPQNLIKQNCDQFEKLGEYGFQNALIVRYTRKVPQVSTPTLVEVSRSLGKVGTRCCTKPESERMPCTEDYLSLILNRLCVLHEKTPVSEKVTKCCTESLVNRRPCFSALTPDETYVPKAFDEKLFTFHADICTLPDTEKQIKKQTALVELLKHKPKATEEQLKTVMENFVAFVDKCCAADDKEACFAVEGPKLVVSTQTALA
Background: Biolayer interferometry detects binding as a change in optical thickness at a sensor tip.

For data set [2], the system named is HCT116/SSTR2 (SSTR2+) and HCT116 (SSTR2-) cells. The data set is described as follows: Cell uptake/internalization. The class given is cell-based, human. The gist of the method:
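HCT116/SSTR2 (transfected) and parental HCT116 cells grown in McCoy's 5A with 10% FBS at 37 °C, 5% CO2. 10^5 cells/well plated 24 h ahead, PBS-washed, then given 18.5 KBq/well 86Y-labelled tracer in 0.5 mL medium with 1% (w/v) HSA. At each time point: PBS wash, then 0.1 M NaOH lysis. For internalized fraction, surface tracer stripped first with 1 min glycine 50 mM/NaCl 100 mM, pH 2.8. Gamma-counted as % of added activity; triplicates; blocking at 24 h.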

Data set [3] relates to HCT116/SSTR2 tumor xenografts. The data set is described as follows: In vivo PET in HCT116/SSTR2 xenografts. Further details: species or system mouse.

As usually defined, the Kd is the free concentration of one partner at which half of the binding sites on the other are occupied at equilibrium, for simple one-to-one binding. Read a high Kd as lower affinity. In turn, `Cc1cc(-c2ccc(NC(=O)[C@H](CCCCNC(=O)CCN3C(=O)CC(SCC(=O)N[C@H](Cc4ccccc4)C(=O)N[C@H]4CSSC[C@@H](C(=O)N[C@H](C(=O)O)[C@@H](C)O)NC(=O)[C@H]([C@@H](C)O)NC(=O)[C@H](CCCCN)NC(=O)[C@@H](Cc5c[nH]c6ccccc56)NC(=O)[C@H](Cc5ccc(O)cc5)NC4=O)C3=O)NC(=O)CN3CCN(CC(=O)O)CCN(CC(=O)O)CCN(CC(=O)O)CC3)c(C)c2)ccc1N=Nc1ccc2c(S(=O)(=O)O)cc(S(=O)(=O)O)c(N)c2c1O` (stereo partly drawn) [EB-TATE] came in with a Kd in data set [1] of 4.8 µM.
In the case of `Cc1cc(-c2ccc(NC(=O)[C@H](CCCCNC(=O)CCN3C(=O)CC(SCC(=O)N[C@H](Cc4ccccc4)C(=O)N[C@H]4CSSC[C@@H](C(=O)N[C@H](C(=O)O)[C@@H](C)O)NC(=O)[C@H]([C@@H](C)O)NC(=O)[C@H](CCCCN)NC(=O)[C@@H](Cc5c[nH]c6ccccc56)NC(=O)[C@H](Cc5ccc(O)cc5)NC4=O)C3=O)NC(=O)CN3CCN(CC(=O)O)CCN(CC(=O)O)CCN(CC(=O)O)CC3)c(C)c2)ccc1N=Nc1ccc2c(S(=O)(=O)O)cc(S(=O)(=O)O)c(N)c2c1O` (stereo partly drawn) [^86Y-EB-TATE, metal not drawn], the “Cell uptake (percent of added radioactivity)” value in data set [2] (HCT116/SSTR2 cells, 24 h, 18.5 KBq/well, medium with 1% (w/v) HSA, triplicate) is recorded as 12.05±0.67%. The “Uptake/internalization in SSTR2 positive vs SSTR2 negative cells” value in data set [2] (HCT116/SSTR2 vs HCT116, 1% HSA, p < 0.001) is “significantly higher”. Further, the “Amount retained in the blood compared to ^86Y-TATE” value in data set [3] (1 h p.i., PET quantification) stood at 4 fold. Also, the “Tumor exposure to the radioisotope (AUC) compared to ^86Y-TATE” value in data set [3] (AUC of tumor radioactivity over time, non-decay corrected data) is given as “approximately 6 fold”. Further, in data set [3] (PET quantification, i.v. 0.92 MBq (4 nmol)), the “Increase of half-life in the blood compared to ^86Y-TATE” value is on record as 2 fold.
